Measurements as given in ChEMBL document CHEMBL1255453, “Affinity of ceftaroline and other beta-lactams for penicillin-binding proteins from Staphylococcus aureus and Streptococcus pneumoniae” (Antimicrob Agents Chemother, 2010).
≈ marks a conversion by molar mass, not a printed value.

Legend:
MecA = target: T1, MecA (Staphylococcus aureus, UniProt Q7DHH4); experiment: Binding affinity to methicillin-resistant, vancomycin-intermediate, beta-lactamase-positive Staphylococcus aureus 1287 PBP2a by competitive binding assay
T1 sequence (Q7DHH4 whole entry): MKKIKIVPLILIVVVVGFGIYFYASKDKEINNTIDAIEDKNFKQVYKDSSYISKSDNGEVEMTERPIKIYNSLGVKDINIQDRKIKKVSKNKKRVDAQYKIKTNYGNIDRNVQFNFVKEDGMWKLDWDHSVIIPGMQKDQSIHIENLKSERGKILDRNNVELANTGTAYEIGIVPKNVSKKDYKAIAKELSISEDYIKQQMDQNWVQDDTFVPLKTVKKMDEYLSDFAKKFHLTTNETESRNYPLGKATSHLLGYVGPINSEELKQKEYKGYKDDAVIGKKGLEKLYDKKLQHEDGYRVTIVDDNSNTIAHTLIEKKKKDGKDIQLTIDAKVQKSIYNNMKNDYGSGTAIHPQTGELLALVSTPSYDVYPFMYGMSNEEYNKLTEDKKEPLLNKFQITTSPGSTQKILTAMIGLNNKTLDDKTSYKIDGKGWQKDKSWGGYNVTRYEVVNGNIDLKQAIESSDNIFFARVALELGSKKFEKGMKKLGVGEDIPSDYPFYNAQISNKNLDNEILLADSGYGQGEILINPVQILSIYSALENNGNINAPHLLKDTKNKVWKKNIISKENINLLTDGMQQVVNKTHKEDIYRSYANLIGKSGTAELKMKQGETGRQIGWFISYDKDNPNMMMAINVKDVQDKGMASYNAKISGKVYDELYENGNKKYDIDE
In short: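 MRSA grown in brain heart infusion and harvested in exponential phase (OD600 0.3–0.4). Membranes prepared by lysozyme/lysostaphin/DNase, freeze-thaw and sonication, then ultracentrifugation. Membranes preincubated with clavulanic acid 1 mg/ml to saturate PBPs other than PBP2a. Then β-lactam 10 min at 37°C and Bocillin FL 40 μg/ml, 15 min at 37°C. SDS-PAGE fluorescence; IC50 = 50% inhibition of Bocillin FL binding; 3 isolations.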

[1] = Binding affinity to methicillin-resistant, heteroresistant vancomycin-intermediate, beta-lactamase-negative Staphylococcus aureus 873 PBP3 by competitive binding assay
Staphylococcus aureus [2] = experiment: Antibacterial activity against methicillin-, linezolid-resistant, vancomycin-intermediate, beta-lactamase-positive Staphylococcus aureus 2149A by macrodilution method; format: functional
In short: (§1)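 CLSI broth macrodilution MICs. The S. aureus set is 5 MRSA strains (hVISA, VISA, VRSA) plus 1 MSSA. The S. pneumoniae set is 7 clonally unrelated clinical isolates, categorised by penicillin G against 2006 CLSI M100-S17 criteria (resistant ≥2 μg/ml, susceptible ≤0.06 μg/ml).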

Streptococcus pneumoniae [3] = experiment: Antibacterial activity against penicillin-resistant Streptococcus pneumoniae 1564 by macrodilution method; format: functional; in short: as §1
[4] = Binding affinity to methicillin-, vancomycin-resistant, beta-lactamase-positive Staphylococcus aureus 510 PBP1 by competitive binding assay
[5] = Binding affinity to against methicillin-, daptomycin-resistant, vancomycin-intermediate, beta-lactamase-positive Staphylococcus aureus 25 PBP3 by competitive binding assay
In short: (§2)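 MRSA strain harvested in stationary phase (OD600 >2.00). Membranes prepared by enzymatic lysis, freeze-thaw, sonication and ultracentrifugation, then preincubated with clavulanic acid 1 mg/ml. β-Lactam competition 10 min at 37°C, then Bocillin FL 40 μg/ml, 15 min at 37°C. SDS-PAGE, 520 nm imaging; IC50 = 50% inhibition of Bocillin FL labeling; 3 membrane isolations.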

[6] = Binding affinity to methicillin-, linezolid-resistant, vancomycin-intermediate, beta-lactamase-positive Staphylococcus aureus 2149A PBP1 by competitive binding assay
[7] = Binding affinity to methicillin-resistant, heteroresistant vancomycin-intermediate, beta-lactamase-negative Staphylococcus aureus 873 PBP4 by competitive binding assay
Streptococcus pneumoniae [8] = experiment: Antibacterial activity against penicillin-resistant Streptococcus pneumoniae 3413 by macrodilution method; format: functional; in short: as §1
[9] = Binding affinity to methicillin-, linezolid-resistant, vancomycin-intermediate, beta-lactamase-positive Staphylococcus aureus 2149A PBP2 by competitive binding assay
[10] = Binding affinity to against methicillin-, daptomycin-resistant, vancomycin-intermediate, beta-lactamase-positive Staphylococcus aureus 25 PBP2 by competitive binding assay; in short: as §2
[11] = target: Penicillin-binding protein 2x (Streptococcus pneumoniae serotype 4 (strain ATCC BAA-334 / TIGR4), UniProt P14677); experiment: Binding affinity to penicillin-resistant Streptococcus pneumoniae 2527 PBP2X by competitive binding assay
Penicillin-binding protein 2x, sequence (P14677 whole entry, looked up): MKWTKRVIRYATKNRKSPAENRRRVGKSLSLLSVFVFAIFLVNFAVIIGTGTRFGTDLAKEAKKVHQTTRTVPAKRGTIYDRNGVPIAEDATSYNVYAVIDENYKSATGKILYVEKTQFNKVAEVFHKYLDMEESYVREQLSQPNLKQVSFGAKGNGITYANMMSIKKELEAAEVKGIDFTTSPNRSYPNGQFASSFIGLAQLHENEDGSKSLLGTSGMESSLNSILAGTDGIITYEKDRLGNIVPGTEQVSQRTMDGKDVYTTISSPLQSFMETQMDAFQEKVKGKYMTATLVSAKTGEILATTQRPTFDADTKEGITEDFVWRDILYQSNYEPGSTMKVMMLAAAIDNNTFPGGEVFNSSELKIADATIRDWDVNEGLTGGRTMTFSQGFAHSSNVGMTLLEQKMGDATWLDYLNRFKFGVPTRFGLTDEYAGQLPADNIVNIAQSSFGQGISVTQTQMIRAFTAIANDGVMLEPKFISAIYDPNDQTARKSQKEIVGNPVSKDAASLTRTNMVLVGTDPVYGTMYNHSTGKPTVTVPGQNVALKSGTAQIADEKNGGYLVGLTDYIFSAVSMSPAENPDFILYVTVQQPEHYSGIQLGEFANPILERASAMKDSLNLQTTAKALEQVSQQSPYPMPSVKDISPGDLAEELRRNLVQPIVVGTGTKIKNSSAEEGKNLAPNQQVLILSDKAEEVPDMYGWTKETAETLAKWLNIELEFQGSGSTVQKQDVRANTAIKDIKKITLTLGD
In short: (§3)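 Whole pneumococcal cells were grown to OD600 0.3 in Todd-Hewitt broth plus 0.5% yeast extract, then resuspended in 50 mM NaPO4, pH 7.0. Cells at 10^8 to 5 × 10^8 CFU/ml were exposed to β-lactam for 10 min at 37°C, alongside a reference without drug. They were then labeled with 10 μg/ml Bocillin FL for 15 min at 37°C. Proteins were resolved by SDS-PAGE and fluorescence read at 520 nm. IC50 was taken as 50% inhibition of Bocillin FL binding, from 2 experiments.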

[12] = Binding affinity to methicillin-, vancomycin-resistant, beta-lactamase-positive Staphylococcus aureus 510 PBP3 by competitive binding assay
[13] = Binding affinity to penicillin-resistant Streptococcus pneumoniae 3413 PBP3 by competitive binding assay; in short: as §3
[14] = Binding affinity to methicillin-resistant, heteroresistant vancomycin-intermediate, beta-lactamase-negative Staphylococcus aureus 873 PBP1 by competitive binding assay
Staphylococcus aureus [15] = experiment: Antibacterial activity against methicillin-, vancomycin-resistant, beta-lactamase-positive Staphylococcus aureus 510 by macrodilution method; format: functional; in short: as §1
[16] = Binding affinity to penicillin-resistant Streptococcus pneumoniae 24 PBP1B by competitive binding assay
In short: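 Whole pneumococcal cells grown to OD600 0.3 in Todd-Hewitt broth with 0.5% yeast extract, resuspended in 50 mM NaPO4 pH 7.0. Cells (10^8–5 × 10^8 CFU/ml) incubated with β-lactam 10 min at 37°C, then Bocillin FL 10 μg/ml, 15 min at 37°C. SDS-PAGE, 520 nm fluorescence; IC50 = 50% inhibition of Bocillin FL binding; 2 experiments.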

[17] = Binding affinity to methicillin-, vancomycin-susceptible Staphylococcus aureus ATCC 29213 PBP1 by competitive binding assay
In short: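 MSSA grown in brain heart infusion broth and harvested at OD600 0.3–0.4. Lysed with lysozyme, lysostaphin, DNase I, freeze-thaw and sonication; membranes collected at 100,000 × g. Membranes (100 μg protein) incubated with β-lactam 10 min at 37°C, then Bocillin FL 40 μg/ml, 15 min at 37°C. SDS-PAGE, fluorescence at 520 nm. IC50 is 50% inhibition of Bocillin FL binding; 3 membrane isolations.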

[18] = Binding affinity to methicillin-resistant, heteroresistant vancomycin-intermediate, beta-lactamase-negative Staphylococcus aureus 873 PBP2 by competitive binding assay
[19] = Binding affinity to methicillin-, vancomycin-resistant, beta-lactamase-positive Staphylococcus aureus 510 PBP4 by competitive binding assay

| SMILES | IC50 (MecA) | IC50 [1] | MIC (Staphylococcus aureus [2]) | MIC (Streptococcus pneumoniae [3]) | IC50 [4] | IC50 [5] | IC50 [6] | IC50 [7] | MIC (Streptococcus pneumoniae [8]) | IC50 [9] | IC50 [10] | IC50 [11] | IC50 [12] | IC50 [13] | IC50 [14] | MIC (Staphylococcus aureus [15]) | IC50 [16] | IC50 [17] | IC50 [18] | IC50 [19] |
| --- | --- | --- | --- | --- | --- | --- | --- | --- | --- | --- | --- | --- | --- | --- | --- | --- | --- | --- | --- | --- |
| CO/N=C(\C(=O)N[C@@H]1C(=O)N2C(C(=O)O)=C(COC(C)=O)CS[C@H]12)c1csc(N)n1 [CEFOTAXIME] | 4.39 µM | 0.25 µg/mL (≈ 0.549 µM) | 32 µg/mL (≈ 70.3 µM) | 32 µg/mL (≈ 70.3 µM) | 0.5 µg/mL (≈ 1.1 µM) | 1 µg/mL (≈ 2.2 µM) | 4 µg/mL (≈ 8.78 µM) | > 128 µg/mL | 2 µg/mL (≈ 4.39 µM) | 1 µg/mL (≈ 2.2 µM) | 2 µg/mL (≈ 4.39 µM) | 0.22 µM | 0.25 µg/mL (≈ 0.549 µM) | 0.1 µg/mL (≈ 0.22 µM) | 2 µg/mL (≈ 4.39 µM) | > 64 µg/mL | 8 µg/mL (≈ 17.6 µM) | 0.25 µg/mL (≈ 0.549 µM) | 0.5 µg/mL (≈ 1.1 µM) | > 128 µg/mL |
| CO/N=C(\C(=O)N[C@@H]1C(=O)N2C(C(=O)O)=C(CSc3nc(=O)c(O)nn3C)CS[C@H]12)c1csc(N)n1 [CEFTRIAXONE] | 3.61 µM | 0.25 µg/mL (≈ 0.451 µM) | 64 µg/mL (≈ 115 µM) | 32 µg/mL (≈ 57.7 µM) | 0.5 µg/mL (≈ 0.902 µM) | 1 µg/mL (≈ 1.8 µM) | 4 µg/mL (≈ 7.21 µM) | > 128 µg/mL | 2 µg/mL (≈ 3.61 µM) | 1 µg/mL (≈ 1.8 µM) | 2 µg/mL (≈ 3.61 µM) | 0.18 µM | 0.25 µg/mL (≈ 0.451 µM) | 0.25 µg/mL (≈ 0.451 µM) | 2 µg/mL (≈ 3.61 µM) | > 64 µg/mL | 1 µg/mL (≈ 1.8 µM) | 0.25 µg/mL (≈ 0.451 µM) | 0.5 µg/mL (≈ 0.902 µM) | > 128 µg/mL |
| CC1(C)S[C@@H]2[C@H](NC(=O)Cc3ccccc3)C(=O)N2[C@H]1C(=O)O [PENICILLIN G] | 12 µM | 0.03 µg/mL (≈ 0.0897 µM) | 64 µg/mL (≈ 191 µM) | 16 µg/mL (≈ 47.8 µM) | 128 µg/mL (≈ 383 µM) | 0.5 µg/mL (≈ 1.5 µM) | 2 µg/mL (≈ 5.98 µM) | > 128 µg/mL | 4 µg/mL (≈ 12 µM) | > 128 µg/mL | 1 µg/mL (≈ 2.99 µM) |  | 4 µg/mL (≈ 12 µM) |  | 0.5 µg/mL (≈ 1.5 µM) | 32 µg/mL (≈ 95.7 µM) |  | 4 µg/mL (≈ 12 µM) | 0.5 µg/mL (≈ 1.5 µM) | 64 µg/mL (≈ 191 µM) |
